Reference: ChEMBL document CHEMBL4052814, “GNE-781, A Highly Advanced Potent and Selective Bromodomain Inhibitor of Cyclic Adenosine Monophosphate Response Element Binding Protein, Binding Protein (CBP)” (J Med Chem, 2017)

Assays:
[1] = molecular target: Nucleosome-remodeling factor subunit BPTF (Homo sapiens, UniProt Q12830); assay: Displacement of biotinylated histone H3K14 peptide ligand from recombinant His-tagged BPTF (unknown origin) measured after 10 mins by TR-FRET assay
[2] = Clearance in CD-1 mouse at 1 mg/kg, iv or 5 mg/kg, po by LC-MS/MS method; type: ADME, organism-based; settings: in vivo
In short: (§1)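 Female CD-1 mice, 6–9 weeks, n = 3 per route. Dosed 1 mg/kg i.v. in PEG400/water (35/65) or 5 mg/kg p.o. as a suspension in 0.5% methylcellulose, 0.2% Tween 80. Serial tail-nick blood sampled to 24 h, diluted in EDTA-water. Parent drug measured by non-validated LC-MS/MS after acetonitrile precipitation with an indomethacin internal standard.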

[3] = Half life in cynomolgus monkey at 1 mg/kg, iv or 5 mg/kg, po by LC-MS/MS method; type: ADME, organism-based, Macaca fascicularis; settings: in vivo
In short: (§2)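 Non-naïve male cynomolgus monkeys, at least 2 years old, n = 3 per route. Given 1 mg/kg i.v. in EtOH/PEG400/water (20/15/65) or 5 mg/kg p.o. in 0.5% methylcellulose, 0.2% Tween 80; oral groups fasted. Plasma (K2EDTA) collected pre-dose to 24 h. Analysed by non-validated LC-MS/MS.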

[4] = AUClast in cynomolgus monkey at 1 mg/kg, iv or 5 mg/kg, po by LC-MS/MS method; type: ADME, organism-based, Macaca fascicularis; settings: in vivo; in short: as §2
[5] = Protein binding in cynomolgus monkey plasma at 5 uM incubated for 4 hrs measured by LC-MS/MS method; type: ADME, cell-free, Macaca fascicularis; settings: read-out: PPB (converted)
[6] = Half life in CD-1 mouse at 1 mg/kg, iv or 5 mg/kg, po by LC-MS/MS method; type: ADME, organism-based; settings: in vivo; in short: as §1
[7] = Clearance in cynomolgus monkey at 1 mg/kg, iv or 5 mg/kg, po by LC-MS/MS method; type: ADME, organism-based, Macaca fascicularis; settings: in vivo; in short: as §2
[8] = molecular target: T1, Transcription initiation factor TFIID subunit 1 (Homo sapiens, UniProt P21675); assay: Displacement of biotinylated histone H3K14 peptide ligand from human recombinant His-tagged TAF1 bromodomain-1 measured after 10 mins by TR-FRET assay
[9] = Protein binding in human plasma at 5 uM incubated for 4 hrs measured by LC-MS/MS method; type: ADME, cell-free; settings: read-out: PPB (converted)
[10] = AUClast in Sprague-Dawley rat at 1 mg/kg, iv or 5 mg/kg, po by LC-MS/MS method; type: ADME, organism-based; settings: in vivo
In short: (§3)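 Male Sprague-Dawley rats, 6–9 weeks, n = 3 per route. Dosed 1 mg/kg i.v. in PEG400/water (35/65) or 5 mg/kg p.o. in 0.5% methylcellulose, 0.2% Tween 80; oral groups fasted overnight until 4 h post-dose. Catheter blood sampled 0.033–24 h into K2EDTA and spun to plasma. Analysed by non-validated LC-MS/MS.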

[11] = Volume of distribution at steady state in beagle dog at 1 mg/kg, iv or 5 mg/kg, po by LC-MS/MS method; type: ADME, organism-based, Canis lupus familiaris; settings: in vivo, read-out: Vdss
In short: (§4)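 Non-naïve male beagle dogs or cynomolgus monkeys, n=3 per route. Dosing was 1 mg/kg i.v. in EtOH/PEG400/water 20/15/65 or 5 mg/kg p.o. in 0.5% methylcellulose/0.2% Tween 80; the p.o. group was fasted overnight. Peripheral blood was taken pre-dose to 24 h into K2EDTA and processed to plasma. Quantified by LC-MS/MS.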

[12] = Oral bioavailability in beagle dog at 5 mg/kg by LC-MS/MS method; type: ADME, organism-based, Canis lupus familiaris; settings: in vivo
In short: (§5)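 Non-naïve male beagle dogs, n = 3 per route. Dosed 1 mg/kg i.v. in EtOH/PEG400/water (20/15/65) or 5 mg/kg p.o. in 0.5% methylcellulose, 0.2% Tween 80; oral groups fasted overnight until 4 h post-dose. Peripheral blood taken pre-dose to 24 h and processed to K2EDTA plasma. Analysed by non-validated LC-MS/MS.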

[13] = Protein binding in rat plasma at 5 uM incubated for 4 hrs measured by LC-MS/MS method; type: ADME, cell-free; settings: read-out: PPB (converted)
[14] = Volume of distribution at steady state in Sprague-Dawley rat at 1 mg/kg, iv or 5 mg/kg, po by LC-MS/MS method; type: ADME, organism-based; settings: in vivo, read-out: Vdss
In short: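 Male Sprague-Dawley rats, 6–9 weeks old, n=3 per route. Dosing was 1 mg/kg i.v. in PEG400/water 35/65 or 5 mg/kg p.o. in 0.5% methylcellulose/0.2% Tween 80; the p.o. group was fasted overnight. Catheter blood was taken at 0.033–24 h into K2EDTA and processed to plasma. Quantified by LC-MS/MS.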

[15] = Clearance in Sprague-Dawley rat at 1 mg/kg, iv or 5 mg/kg, po by LC-MS/MS method; type: ADME, organism-based; settings: in vivo; in short: as §3
[16] = molecular target: Peregrin (Homo sapiens, UniProt P55201); assay: Displacement of biotinylated histone H3K14 peptide ligand from human recombinant His-tagged BRPF1 measured after 10 mins by TR-FRET assay
[17] = molecular target: Bromodomain adjacent to zinc finger domain protein 2B (Homo sapiens, UniProt Q9UIF8); assay: Displacement of biotinylated histone H3K14 peptide ligand from human recombinant His-tagged BAZ2B measured after 10 mins by TR-FRET assay
[18] = Oral bioavailability in Sprague-Dawley rat at 5 mg/kg by LC-MS/MS method; type: ADME, organism-based; settings: in vivo; in short: as §3
[19] = Protein binding in dog plasma at 5 uM incubated for 4 hrs measured by LC-MS/MS method; type: ADME, cell-free, Canis lupus familiaris; settings: read-out: PPB (converted)
[20] = molecular target: T1, Transcription initiation factor TFIID subunit 1; assay: Displacement of biotinylated histone H3K14 peptide ligand from recombinant His-tagged TAF1 bromodomain-2 (unknown origin) measured after 10 mins by TR-FRET assay
[21] = molecular target: Bromodomain-containing protein 8 (Homo sapiens, UniProt Q9H0E9); assay: Displacement of biotinylated histone H3K14 peptide ligand from recombinant His-tagged BRD8 bromodomain-1 (unknown origin) measured after 10 mins by TR-FRET assay
[22] = Cmax in beagle dog at 1 mg/kg, iv or 5 mg/kg, po by LC-MS/MS method; type: ADME, organism-based, Canis lupus familiaris; settings: in vivo; in short: as §5
[23] = Cmax in Sprague-Dawley rat at 1 mg/kg, iv or 5 mg/kg, po by LC-MS/MS method; type: ADME, organism-based; settings: in vivo; in short: as §3
[24] = tested on: Rattus norvegicus; assay: Neurotoxicity in rat assessed as effect on vocalization and hyperactivity at 250 mg/kg administered as single dose; type: toxicity, organism-based; settings: in vivo
[25] = Oral bioavailability in CD-1 mouse at 5 mg/kg by LC-MS/MS method; type: ADME, organism-based; settings: in vivo; in short: as §1
[26] = Protein binding in mouse plasma at 5 uM incubated for 4 hrs measured by LC-MS/MS method; type: ADME, cell-free; settings: read-out: PPB (converted)
[27] = Volume of distribution at steady state in cynomolgus monkey at 1 mg/kg, iv or 5 mg/kg, po by LC-MS/MS method; type: ADME, organism-based, Macaca fascicularis; settings: in vivo, read-out: Vdss; in short: as §4
[28] = molecular target: Histone acetyltransferase KAT2B (Homo sapiens, UniProt Q92831); assay: Displacement of biotinylated histone H3K14 peptide ligand from human recombinant His-tagged PCAF measured after 10 mins by TR-FRET assay
[29] = AUClast in CD-1 mouse at 1 mg/kg, iv or 5 mg/kg, po by LC-MS/MS method; type: ADME, organism-based; settings: in vivo; in short: as §1

T1 sequence (P21675 whole entry): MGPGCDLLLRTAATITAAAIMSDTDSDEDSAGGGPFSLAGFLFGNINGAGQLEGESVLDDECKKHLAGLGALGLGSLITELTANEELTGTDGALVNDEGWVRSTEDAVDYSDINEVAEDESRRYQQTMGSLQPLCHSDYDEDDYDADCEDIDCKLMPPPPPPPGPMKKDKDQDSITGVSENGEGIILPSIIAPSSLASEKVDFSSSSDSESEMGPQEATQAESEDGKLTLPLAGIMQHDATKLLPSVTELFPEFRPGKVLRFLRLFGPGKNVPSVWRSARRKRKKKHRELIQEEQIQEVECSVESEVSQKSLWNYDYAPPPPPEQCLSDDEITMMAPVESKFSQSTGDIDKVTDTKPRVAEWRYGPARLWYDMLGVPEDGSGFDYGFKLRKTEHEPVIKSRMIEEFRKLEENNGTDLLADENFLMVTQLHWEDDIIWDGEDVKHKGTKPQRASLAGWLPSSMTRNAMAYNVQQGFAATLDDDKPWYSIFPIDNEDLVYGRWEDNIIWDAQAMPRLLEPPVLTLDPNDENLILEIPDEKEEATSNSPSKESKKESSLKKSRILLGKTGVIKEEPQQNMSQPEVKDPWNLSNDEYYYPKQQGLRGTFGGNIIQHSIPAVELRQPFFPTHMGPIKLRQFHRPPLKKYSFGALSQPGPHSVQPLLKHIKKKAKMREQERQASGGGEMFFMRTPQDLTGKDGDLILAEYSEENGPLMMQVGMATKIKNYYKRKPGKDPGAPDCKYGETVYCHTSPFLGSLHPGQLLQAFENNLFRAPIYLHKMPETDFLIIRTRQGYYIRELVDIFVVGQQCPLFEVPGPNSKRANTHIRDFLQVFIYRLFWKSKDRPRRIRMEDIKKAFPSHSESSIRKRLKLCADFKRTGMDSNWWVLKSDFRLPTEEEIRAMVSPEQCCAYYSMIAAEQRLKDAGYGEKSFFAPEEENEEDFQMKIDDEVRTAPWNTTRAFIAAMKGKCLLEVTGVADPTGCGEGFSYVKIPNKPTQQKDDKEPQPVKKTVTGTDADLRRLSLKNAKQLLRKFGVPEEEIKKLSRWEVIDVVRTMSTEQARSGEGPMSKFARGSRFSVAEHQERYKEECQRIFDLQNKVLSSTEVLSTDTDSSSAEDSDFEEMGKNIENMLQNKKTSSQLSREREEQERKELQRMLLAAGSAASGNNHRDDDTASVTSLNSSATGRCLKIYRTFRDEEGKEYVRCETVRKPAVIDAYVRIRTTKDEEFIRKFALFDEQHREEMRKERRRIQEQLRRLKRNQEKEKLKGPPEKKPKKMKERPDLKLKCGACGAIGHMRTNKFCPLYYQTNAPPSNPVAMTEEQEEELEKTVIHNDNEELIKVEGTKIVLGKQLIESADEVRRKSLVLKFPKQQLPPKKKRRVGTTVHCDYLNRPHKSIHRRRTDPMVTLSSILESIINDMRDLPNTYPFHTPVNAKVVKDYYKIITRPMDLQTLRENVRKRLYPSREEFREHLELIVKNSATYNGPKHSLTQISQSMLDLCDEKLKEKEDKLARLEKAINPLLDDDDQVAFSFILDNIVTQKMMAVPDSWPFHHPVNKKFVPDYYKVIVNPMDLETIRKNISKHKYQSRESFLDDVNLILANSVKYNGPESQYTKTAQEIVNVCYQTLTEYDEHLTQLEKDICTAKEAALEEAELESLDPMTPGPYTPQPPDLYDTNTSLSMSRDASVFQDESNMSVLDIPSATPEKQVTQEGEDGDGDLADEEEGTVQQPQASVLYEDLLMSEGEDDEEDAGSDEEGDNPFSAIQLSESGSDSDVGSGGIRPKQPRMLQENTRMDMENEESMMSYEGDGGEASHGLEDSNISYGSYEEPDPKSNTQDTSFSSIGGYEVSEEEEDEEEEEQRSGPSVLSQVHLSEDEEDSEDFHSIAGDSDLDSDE
Chain of Bromodomain-containing protein 8 (Q9H0E9 whole entry): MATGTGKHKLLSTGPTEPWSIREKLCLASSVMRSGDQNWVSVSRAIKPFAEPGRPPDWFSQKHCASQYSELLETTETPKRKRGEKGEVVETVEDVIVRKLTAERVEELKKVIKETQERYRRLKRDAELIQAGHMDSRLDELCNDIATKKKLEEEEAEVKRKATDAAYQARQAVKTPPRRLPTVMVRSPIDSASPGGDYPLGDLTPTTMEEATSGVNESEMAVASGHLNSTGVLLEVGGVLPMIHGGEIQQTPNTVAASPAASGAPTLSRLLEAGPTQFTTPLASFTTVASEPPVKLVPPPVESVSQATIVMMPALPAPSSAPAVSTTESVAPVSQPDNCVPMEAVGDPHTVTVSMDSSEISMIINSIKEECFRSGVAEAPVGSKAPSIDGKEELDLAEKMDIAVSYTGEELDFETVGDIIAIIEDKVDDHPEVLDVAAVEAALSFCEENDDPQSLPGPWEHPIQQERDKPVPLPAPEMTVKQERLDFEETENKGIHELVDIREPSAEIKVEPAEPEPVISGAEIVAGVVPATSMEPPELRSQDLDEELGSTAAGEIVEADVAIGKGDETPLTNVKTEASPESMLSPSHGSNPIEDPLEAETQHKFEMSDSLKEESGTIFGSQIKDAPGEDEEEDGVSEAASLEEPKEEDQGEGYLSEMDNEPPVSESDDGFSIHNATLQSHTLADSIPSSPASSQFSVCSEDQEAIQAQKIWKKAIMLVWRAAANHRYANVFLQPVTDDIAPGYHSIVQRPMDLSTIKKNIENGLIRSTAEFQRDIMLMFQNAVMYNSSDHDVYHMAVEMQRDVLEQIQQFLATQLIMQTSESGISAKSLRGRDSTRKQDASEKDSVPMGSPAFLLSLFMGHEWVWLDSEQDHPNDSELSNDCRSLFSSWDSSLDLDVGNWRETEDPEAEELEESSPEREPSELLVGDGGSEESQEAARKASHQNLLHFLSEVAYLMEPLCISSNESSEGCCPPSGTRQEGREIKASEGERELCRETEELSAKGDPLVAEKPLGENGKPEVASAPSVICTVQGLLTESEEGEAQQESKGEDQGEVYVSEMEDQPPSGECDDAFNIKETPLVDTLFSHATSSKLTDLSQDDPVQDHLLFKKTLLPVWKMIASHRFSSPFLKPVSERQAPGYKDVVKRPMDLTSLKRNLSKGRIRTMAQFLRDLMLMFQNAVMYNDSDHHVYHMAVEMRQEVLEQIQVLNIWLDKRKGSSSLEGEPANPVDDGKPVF
Chain of Histone acetyltransferase KAT2B (Q92831 whole entry): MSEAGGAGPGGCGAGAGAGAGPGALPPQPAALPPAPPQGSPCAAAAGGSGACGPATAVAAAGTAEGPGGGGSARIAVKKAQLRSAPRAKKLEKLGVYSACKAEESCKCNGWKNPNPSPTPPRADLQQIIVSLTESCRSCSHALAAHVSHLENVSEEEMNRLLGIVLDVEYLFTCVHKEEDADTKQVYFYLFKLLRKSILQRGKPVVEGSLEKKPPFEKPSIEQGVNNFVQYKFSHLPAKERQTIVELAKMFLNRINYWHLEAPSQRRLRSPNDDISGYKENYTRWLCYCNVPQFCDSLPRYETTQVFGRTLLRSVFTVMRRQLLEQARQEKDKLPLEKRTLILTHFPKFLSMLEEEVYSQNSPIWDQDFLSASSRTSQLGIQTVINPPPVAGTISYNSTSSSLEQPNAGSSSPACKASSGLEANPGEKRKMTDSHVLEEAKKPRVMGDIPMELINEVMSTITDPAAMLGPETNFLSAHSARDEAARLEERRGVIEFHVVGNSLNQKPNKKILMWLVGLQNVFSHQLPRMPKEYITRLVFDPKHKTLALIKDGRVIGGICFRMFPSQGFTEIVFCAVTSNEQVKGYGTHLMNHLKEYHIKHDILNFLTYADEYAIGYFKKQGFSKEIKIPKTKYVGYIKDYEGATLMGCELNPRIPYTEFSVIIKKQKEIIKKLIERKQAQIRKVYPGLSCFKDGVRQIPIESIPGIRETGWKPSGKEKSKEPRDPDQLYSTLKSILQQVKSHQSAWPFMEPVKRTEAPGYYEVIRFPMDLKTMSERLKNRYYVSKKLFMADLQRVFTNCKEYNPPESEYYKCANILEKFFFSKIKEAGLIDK

| IC50 [1] [µM] | clearance [2] [mL/min/kg] | half-life [3] [h] | AUC(0-t) [4] [µM·h] | fraction unbound at 4 h, 5 µM [5] | half-life [6] [h] | clearance [7] [mL/min/kg] | IC50 [8] [µM] | fraction unbound at 4 h, 5 µM [9] | AUC(0-t) [10] [µM·h] | Vd [11] [L/kg] | bioavailability [12] [%] | fraction unbound at 4 h, 5 µM [13] | Vd [14] [L/kg] | clearance [15] [mL/min/kg] | IC50 [16] [µM] | IC50 [17] [µM] | bioavailability [18] [%] | fraction unbound at 4 h, 5 µM [19] | IC50 [20] [µM] | SMILES | also measured |
| --- | --- | --- | --- | --- | --- | --- | --- | --- | --- | --- | --- | --- | --- | --- | --- | --- | --- | --- | --- | --- | --- |
| > 20 | 5.2 | 0.72 | 2.5 | 0.22 | 1.4 | 18 | > 20 | 0.16 | 16 | 1.5 | 100 | 0.06 | 0.64 | 3.8 | 4.6 | > 18 | 37 | 0.23 | > 20 | CNC(=O)N1CCc2c(c(N3CCCc4cc(-c5cnn(C)c5)c(C(F)F)cc43)nn2C2CCOCC2)C1 | IC50 [21]: > 20 µM; Cmax [22]: 8.3 µM; Cmax [23]: 4.1 µM; Activity [24]: Non-Toxic; bioavailability [25]: 73%; fraction unbound at 4 h, 5 µM [26]: 0.06; Vd [27]: 1 L/kg; IC50 [28]: > 20 µM; AUC(0-t) [29]: 6.5 µM·h |
| > 20 | 8.8 | 2.8 | 8.5 | 0.21 | 1.1 | 7.4 | > 20 | 0.16 | 9.4 | 1 | 94 | 0.12 | 0.81 | 16 | > 20 | > 20 | 93 | 0.19 | > 20 | CC(=O)N1CCc2c(c(N3CCCc4cc(-c5cnn(C)c5)c(C(F)F)cc43)nn2C2CCOCC2)C1 | IC50 [21]: > 20 µM; Cmax [22]: 5.1 µM; Cmax [23]: 3.2 µM; Activity [24]: Toxic; bioavailability [25]: 72%; fraction unbound at 4 h, 5 µM [26]: 0.08; Vd [27]: 1.4 L/kg; IC50 [28]: > 20 µM; AUC(0-t) [29]: 13.7 µM·h |
